In brackets after ≈: the same amount, converted by molar mass. Each block holds one compound with its values, some of them ahead of it.
Legend:
[1] = test system: mouse aortic ECs; experiment: IL-6 mRNA induction in mouse aortic ECs; type: cell-based
Procedure, shortened: (§1)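 Mouse aortic endothelial cells were exposed to the nonselective agonist NECA over a time course. IL-6 and KC were read out as mRNA by quantitative RT-PCR and as secreted protein.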

[2] = test system: mouse aortic ECs; experiment: IL-6 and KC production in mouse aortic ECs; type: cell-based; details: for effect on IL-6 production in ECs (ELISA): 16 h, 10 nmol/L CPA, 100 nmol/L CGS21680, 10 nmol/L Cl-IBMECA
Procedure, shortened: as §1

[3] = test system: mouse aortic ECs; experiment: Cyclic AMP accumulation in mouse aortic ECs; type: cell-based; details: ECs from C57BL/6 mice
[4] = test system: C57BL/6J and adenosine receptor knockout mice; experiment: NECA gavage before glucose tolerance test, fasting glucose and plasma IL-6; type: in vivo, mouse
Procedure, shortened: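 Male 8-week C57BL/6J mice and congenic adenosine receptor knockouts (N = 5) received an oral bolus of vehicle or NECA (0.3 mg/kg) 35 min before an ip GTT (1.25 g/kg). Blood glucose was read by glucometer and AUC calculated. Fasting glucose was taken 35 min after gavage. Plasma IL-6 was measured 4 h after dosing.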

[5] = Aqueous solubility; type: physicochemical
[6] = Oral bioavailability in rats; type: in vivo, rat
[7] = test system: KKA^Y mice; experiment: Hyperinsulinemic-euglycemic clamp in diabetic KKA^Y mice; type: in vivo, mouse; details: 20 mg/kg oral gavage four times at 12-h intervals
Procedure, shortened: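 Insulin-resistant KKAY mice received test compound at 20 mg/kg by oral gavage four times at 12-h intervals. A jugular catheter was placed under anaesthesia 4–5 days earlier. Plasma [3H]glucose was sampled before, during and at the end. HGP was taken basally and under clamp. N = 7; two-tailed Student t test.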

[8] = test system: C57BL/6 mice; experiment: High-fat diet-induced elevated fasting blood glucose; type: in vivo, mouse; details: 10 mg/kg/day in high-fat diet for 10 weeks, 4-h fast
Procedure, shortened: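 C57BL/6 mice ate a high-fat diet (55% of calories from fat) for 10 weeks, with or without test compound at 10 mg/kg/day. Blood glucose was measured after a 4-h fast, N = 5.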

Structure (SMILES): CCCCCCOC(=O)[C@]1(O)C[C@@H]2O[C@@]1(C)n1c3ccccc3c3c4c(c5c6ccccc6n2c5c31)C(=O)NC4 [KT5720]
inhibition of IL-6 mRNA induction by NECA ([1]; ECs, inhibitor at 1 μmol/L): significantly inhibited

Structure (SMILES): CNC(=O)[C@H]1O[C@@H](n2cnc3c(NCc4cccc(I)c4)nc(Cl)nc32)[C@H](O)[C@@H]1O [Cl-IB-MECA]
effect on IL-6 production in ECs (ELISA) [2]: without effect

Structure (SMILES): Nc1nc2c(cnn2CCc2ccc(S(=O)(=O)F)cc2)c2nc(-c3ccco3)nn12 [FSPTP]
effect on NECA-induced increase in cyclic AMP ([3]; 1 μmol/L ATL-692, 100 nmol/L FSPTP): not affected

Structure (SMILES): CCNC(=O)[C@H]1O[C@@H](n2cnc3c(N)ncnc32)[C@H](O)[C@@H]1O [NECA, 5′-N-ethylcarboxamidoadensoine]
plasma IL-6 ([4]; C57BL/6J mice, 4 h after administration): increase in plasma IL-6
fasting glucose levels ([4]; C57BL/6 mice, 35 min after gavage): significantly increased
glucose disposal during GTT ([4]; wild-type fasted mice, oral gavage 0.3 mg/kg 35 min before GTT): substantial delay in glucose disposal
IL-6 production (protein) in ECs ([2]; 1 μmol/L, time course): more sustained stimulation
production of the murine IL-8 homolog KC in ECs ([2]; 1 μmol/L, time course): stimulates the production
EC50 ([2]; read-out: EC50 to stimulate IL-6 production in ECs, ECs from C57BL/6 mice, 24 h): 140 nM
cyclic AMP in ECs ([3]; agonist alone): rapid increase in cyclic AMP
IL-6 mRNA in ECs ([1]; 1 μmol/L, time course): transient increase

Structure (SMILES): OC[C@H]1O[C@@H](n2cnc3c(NC4CCCC4)ncnc32)[C@H](O)[C@@H]1O [CPA]
effect on IL-6 production in ECs (ELISA) [2]: without effect

Structure (SMILES): CCNC(=O)[C@H]1O[C@@H](n2cnc3c(N)nc(NCCc4ccc(CCC(=O)O)cc4)nc32)[C@H](O)[C@@H]1O [CGS21680]
effect on IL-6 production in ECs (ELISA) [2]: without effect

aqueous solubility [5]: 30 µg/mL (≈ 65.3 µM)
oral bioavailability [6]: 73%
Structure (SMILES): CCCn1c(=O)n(C2CC2)c(=O)c2[nH]c(-c3ccc(N(CC)C(=O)c4cccnc4)nc3)nc21 [ATL-801]
basal HGP rate [7]: markedly reduced
clamp HGP rate (insulin-stimulated state) [7]: markedly reduced
increase in hepatic insulin action (insulin-mediated percent suppression of basal HGP) [7]: 30%
diet-induced elevated fasting blood glucose [8]: significantly reduced

Reference: PMC3028369 (Diabetes, 2011)
